From ChEMBL document CHEMBL3862000, “Tetrahydroindazole derivatives as potent and peripherally selective cannabinoid-1 (CB1) receptor inverse agonists” (Bioorg Med Chem Lett, 2016)

What was measured:
Cannabinoid receptor 2 = Cannabinoid receptor 2 (Homo sapiens, UniProt P34972); experiment: Inverse agonist activity at human cannabinoid receptor 2 expressed in HEK293 cells assessed as increase in forskolin-induced cAMP production preincubated with cells followed by forskolin stimulation measured after 30 mins in presence of D2-labeled cAMP and Eu3+-TBP-NHS cryptate by HTRF assay; assay type: functional, cell-based
Cannabinoid receptor 2, sequence (P34972 whole entry): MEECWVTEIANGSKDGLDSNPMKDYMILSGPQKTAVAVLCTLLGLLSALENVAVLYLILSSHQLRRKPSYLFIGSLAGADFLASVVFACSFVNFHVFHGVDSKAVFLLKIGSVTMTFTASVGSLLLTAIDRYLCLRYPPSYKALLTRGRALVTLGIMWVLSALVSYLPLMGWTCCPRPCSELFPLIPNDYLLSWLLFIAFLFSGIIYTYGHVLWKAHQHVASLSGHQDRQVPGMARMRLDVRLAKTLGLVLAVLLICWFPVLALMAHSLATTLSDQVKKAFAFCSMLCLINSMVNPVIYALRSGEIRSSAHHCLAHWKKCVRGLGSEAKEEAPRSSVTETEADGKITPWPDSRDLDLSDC

[1] = Drug uptake in C57bl/6j mouse plasma at 20 mg/kg, po measured at 4 hr post dose by LC/MS analysis; assay type: ADME, organism-based
Procedure, shortened: (§1)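 Male C57bl/6j mice given a single oral dose of 20 mg/kg. Plasma drawn by retro-orbital bleed at 1 h and 4 h. Whole brain minus cerebellum taken at 4 h, wet-weighed, frozen, then homogenized in saline. Compound levels in plasma and brain measured by LC/MS (LOQ 5 ng/ml). Brain/plasma ratio taken from the two concentrations.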

Cannabinoid receptor 1 = Cannabinoid receptor 1 (Homo sapiens, UniProt P21554); experiment: Inverse agonist activity at human cannabinoid receptor 1 expressed in HEK293 cells assessed as increase in forskolin-induced cAMP production preincubated with cells followed by forskolin stimulation measured after 30 mins in presence of D2-labeled cAMP and Eu3+-TBP-NHS cryptate by HTRF assay; assay type: functional, cell-based
Cannabinoid receptor 1, sequence (P21554 whole entry): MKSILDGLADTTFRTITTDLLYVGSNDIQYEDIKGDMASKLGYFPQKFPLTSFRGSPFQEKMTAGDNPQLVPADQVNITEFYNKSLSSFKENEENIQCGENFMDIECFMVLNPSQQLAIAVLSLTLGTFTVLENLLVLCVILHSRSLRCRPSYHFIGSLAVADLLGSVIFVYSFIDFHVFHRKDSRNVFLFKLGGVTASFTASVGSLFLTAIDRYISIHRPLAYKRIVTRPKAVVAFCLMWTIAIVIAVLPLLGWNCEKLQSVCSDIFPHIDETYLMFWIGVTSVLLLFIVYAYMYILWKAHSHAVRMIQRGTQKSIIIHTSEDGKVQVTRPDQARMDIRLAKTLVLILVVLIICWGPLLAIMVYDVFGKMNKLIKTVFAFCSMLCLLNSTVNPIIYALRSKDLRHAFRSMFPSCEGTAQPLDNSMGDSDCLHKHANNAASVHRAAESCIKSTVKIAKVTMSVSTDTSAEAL

[2] = Ratio of drug level in C57bl/6j mouse brain to plasma at 20 mg/kg, po; assay type: ADME, organism-based; details: read-out: BPR
Procedure, shortened: (§2)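 Male mice dosed orally. Plasma taken by retro-orbital bleed at 1 h and 2 h or 1 h and 4 h. Whole brain minus cerebellum removed at 2 h or 4 h, weighed wet, frozen, then homogenized in saline. Compound measured by LC/MS; LOQ 5 ng/ml. B/P ratio is brain over plasma concentration.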

[3] = Drug uptake in C57bl/6j mouse brain without cerebellum at 20 mg/kg, po measured at 4 hr post dose by LC/MS analysis; assay type: ADME, organism-based; details: in vivo; procedure, shortened: as §1
[4] = Drug uptake in C57bl/6j mouse brain without cerebellum at 20 mg/kg, po measured at 2 hrs post dose by LC/MS analysis; assay type: ADME, organism-based; details: for Drug uptake: in vivo, 2 h; procedure, shortened: as §2
[5] = Drug uptake in C57bl/6j mouse plasma at 20 mg/kg, po measured at 2 hrs post dose by LC/MS analysis; assay type: ADME, organism-based; procedure, shortened: as §2
[6] = Drug uptake in diet-induced obese mouse brain at 30 mg/kg, po qd for 3 weeks measured 2 hrs post last dose on day 23; assay type: ADME, organism-based; details: in vivo
Procedure, shortened: (§3)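 Dosing ran daily, oral, in 10% PEG400 + 10% solutol at 5 mL/kg, […], run alongside the efficacy study. Plasma and brain compound levels measured 2 h after the last dose; B/P ratio is brain over plasma concentration.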

Mus musculus [7] = experiment: Toxicity in diet-induced obese mouse model assessed as effect on food intake at 30 mg/kg, po qd for 3 weeks measured on day 19 up to 120 mins post glucose challenge; assay type: organism-based; details: in vivo
[8] = Ratio of drug level in diet-induced obese mouse brain to plasma at 30 mg/kg, po qd for 3 weeks measured 2 hrs post last dose on day 23; assay type: ADME, organism-based; details: read-out: BPR; procedure, shortened: as §3
[9] = Drug uptake in diet-induced obese mouse plasma at 30 mg/kg, po qd for 3 weeks measured 2 hrs post last dose on day 23; assay type: ADME, organism-based; procedure, shortened: as §3
Mus musculus [10] = experiment: Toxicity in diet-induced obese mouse model assessed as effect on body weight at 30 mg/kg, po qd for 3 weeks measured on day 19 up to 120 mins post glucose challenge; assay type: organism-based; details: in vivo
Rattus norvegicus = experiment: Toxicity in Sprague-Dawley rat assessed as CNS-mediated behavior at 30 mg/kg, po by measuring stereotypic activity after 15 mins measured up to 2 hrs; assay type: organism-based; details: in vivo
Procedure, shortened: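 Rats given vehicle (10% PEG400 and 10% solutol) or compound orally. Stereotypic activity recorded automatically from 15 min post-dose for a total of 2 h.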

Mus musculus [11] = experiment: Antiobesity activity in diet-induced obese mouse model assessed as fasting plasma glucose AUC (0 to 120 mins) at 30 mg/kg, po qd for 3 weeks measured on day 19 post glucose challenge by OGTT (reference value: 29890.50 +/- 2516.45 mg/dL.min); assay type: functional, organism-based; set-up: dose 30 mg/kg, time < 2 hr

| SMILES | EC50 (Cannabinoid receptor 2) [nM] | concentration at 4 h [1] [nM] | EC50 (Cannabinoid receptor 1) [nM] | Kp [2] | Drug uptake [3] [nmol/g] | Drug uptake [4] [nmol/g] | concentration at 2 h [5] [nM] | Drug uptake [6] [nmol/g] | Activity (Mus musculus [7]) | Kp at 2 h [8] | concentration at 2 h [9] [nM] | Activity (Mus musculus [10]) | Activity (Rattus norvegicus) | AUC (Mus musculus [11]) [ng·h/mL] | concentration at 2 h ([4]; C57BL/6J, brain without cerebellum, read-out: Drug uptake) [ng/mL] |
| --- | --- | --- | --- | --- | --- | --- | --- | --- | --- | --- | --- | --- | --- | --- | --- |
| C[C@@H](NC(=O)c1nn(-c2ccc(C(F)(F)F)cc2Cl)c2c1CCC/C2=C\c1ccc(Cl)s1)c1ccccn1 | > 10000 | 460 | 18 | 0.11 | 0.051 |  |  |  |  |  |  |  |  |  |  |
| C[C@@H](NC(=O)c1nn(-c2ccc(Cl)c(Cl)c2)c2c1CCCC/C2=C\c1ccc(C(F)(F)F)cc1)c1ccccn1 | > 10000 |  | 56 | 0.01 |  | 0.05 | 4760 |  |  |  |  |  |  |  |  |
| C[C@@H](NC(=O)c1nn(-c2ccc(Cl)cc2Cl)c2c1CCC/C2=C\c1ccc(Cl)s1)c1ccccn1 | 3820 |  | 35 | 0.08 |  | 0.24 | 2960 |  |  |  |  |  |  |  |  |
| C[C@@H](NC(=O)c1nn(-c2ccc(C(F)(F)F)cc2Cl)c2c1CCCC/C2=C\c1ccc(Cl)s1)c1ccccn1 | > 10000 | 640 | 8 | 0.28 | 0.17 |  |  |  |  |  |  |  |  |  |  |
| O=C(NC1(c2ccccn2)CC1)c1nn(-c2ccc(Cl)c(Cl)c2)c2c1CCCC/C2=C\c1ccc(F)cc1 | 807 |  | 13 | 0.05 |  | 0.11 | 2410 |  |  |  |  |  |  |  |  |
| C[C@@H](NC(=O)c1nn(-c2ccc(Cl)cc2)c2c1CCC/C2=C\c1ccc(Cl)cn1)c1ccccn1 | > 10000 |  | 22 | 0.65 |  | 1.91 | 2930 |  |  |  |  |  |  |  |  |
| C[C@@H](NC(=O)c1nn(-c2ccc(Cl)cc2Cl)c2c1CCCC/C2=C\c1ccc(Cl)cn1)c1ccccn1 | 560 |  | 4 | 0.48 |  | 0.16 | 380 |  |  |  |  |  |  |  |  |
| C[C@@H](NC(=O)c1nn(-c2ccc(Cl)cc2Cl)c2c1CCCC/C2=C\c1ccc(Cl)s1)c1ccccn1 | 9410 |  | 2 | 0.15 |  | 0.56 | 3630 |  |  |  |  |  |  |  |  |
| O=C(NC1(c2ccccn2)CC1)c1nn(-c2ccc(C(F)(F)F)cc2Cl)c2c1CCC/C2=C\c1ccc(Cl)s1 | > 10000 | 4630 | 11 | 0.14 | 0.64 |  |  |  |  |  |  |  |  |  |  |
| O=C(NC1CCN(c2ccccn2)CC1)c1nn(-c2ccc(Cl)cc2Cl)c2c1CCC/C2=C\c1ccc(F)cc1 | > 11000 |  | 12 | 0.02 |  | 0.035 | 1520 |  |  |  |  |  |  |  |  |
| C[C@@H](NC(=O)c1nn(-c2ccc(Cl)cc2Cl)c2c1CCC/C2=C\c1ccc(F)cc1)c1ccccn1 | > 10000 |  | 4 | 0.92 |  | 1.39 | 1560 |  |  |  |  |  |  |  |  |
| O=C(NC1(c2ccccn2)CC1)c1nn(-c2ccc(Cl)cc2)c2c1CCC/C2=C\c1ccc(Cl)cc1 | 1610 | 1610 | 7 | 0.82 | 1.28 |  |  |  |  |  |  |  |  |  |  |
| C[C@@H](NC(=O)c1nn(-c2ccc(Cl)c(Cl)c2)c2c1CCCC/C2=C\c1ccc(F)cc1)c1ccccn1 | 2000 |  | 35 | 0.05 |  | 0.07 | 1620 | 0.25 | Non-Toxic | 0.037 | 6620 | Non-Toxic | Non-Toxic | 3.67e+06 |  |
| C[C@@H](NC(=O)c1nn(-c2ccc(Cl)cc2Cl)c2c1CCCC/C2=C\c1ccc(Cl)cc1)c1ccccn1 | 743 |  | 7 | 0.16 |  | 0.13 | 830 |  |  |  |  |  |  |  |  |
| O=C(NC1(c2ccccn2)CC1)c1nn(-c2ccc(C(F)(F)F)cc2Cl)c2c1CCCC/C2=C\c1ccc(Cl)s1 | > 10000 | 1540 | 8 | 0.24 | 0.36 |  |  |  |  |  |  |  |  |  |  |
| C[C@@H](NC(=O)c1nn(-c2ccc(Cl)cc2Cl)c2c1CCCC/C2=C\c1ccc(F)cc1)c1ccccc1 | 5590 |  | 6 |  |  |  | 1290 |  |  |  |  |  |  |  | < 5 |
| C[C@@H](NC(=O)c1nn(-c2ccc(Cl)cc2)c2c1CCCC/C2=C\c1ccc(F)cc1)c1ccccn1 | > 10000 |  | 28 | 0.41 |  | 1.02 | 2470 |  |  |  |  |  |  |  |  |
| C[C@@H](NC(=O)c1nn(-c2ccc(Cl)c(Cl)c2)c2c1CCC/C2=C\c1ccc(Cl)s1)c1ccccn1 | > 10000 | 3180 | 37 | 0.03 | 0.1 |  |  |  |  |  |  |  |  |  |  |
| C[C@@H](NC(=O)c1nn(-c2ccc(Cl)cc2)c2c1CCC/C2=C\c1ccc(Cl)cc1)c1ccccn1 | > 10000 |  | 127 | 0.26 |  | 0.97 | 3720 |  |  |  |  |  |  |  |  |
| C[C@@H](NC(=O)c1nn(-c2ccc(Cl)cc2Cl)c2c1CCC/C2=C\c1ccc(Cl)cc1)c1ccccn1 | 854 | 1600 | 30 | 0.2 | 0.32 |  |  |  |  |  |  |  |  |  |  |
| O=C(NC1CCN(c2ccccn2)CC1)c1nn(-c2ccc(Cl)cc2Cl)c2c1CCCC/C2=C\c1ccc(F)cc1 | > 10000 |  | 28 | 0.03 |  | 0.05 | 2030 |  |  |  |  |  |  |  |  |
| O=C(NC1CCN(c2ccccn2)CC1)c1nn(-c2ccc(Cl)cc2Cl)c2c1CCC/C2=C\c1ccc(Cl)cc1 | > 10000 | 450 | 34 | 0.09 | 0.04 |  |  |  |  |  |  |  |  |  |  |
| C[C@@H](NC(=O)c1nn(-c2ccc(Cl)c(Cl)c2)c2c1CCCC/C2=C\c1ccc(Cl)cc1)c1ccccn1 | > 10000 |  | 37 | 0.02 |  | 0.05 | 2400 |  |  |  |  |  |  |  |  |
